Assay results from PubChem BioAssay AID492968 (Southern Research Specialized Biocontainment Screening …, 2010).

System: HEp-2 viability, luminescence (CellTiter-Glo)
Assay: HEp-2 cell cytotoxicity, dose response, cytotoxicity control for RSV inhibitor project, CellTiter-Glo luminescence, synthesized compounds, set 3 (AID 492968)
How it was run: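 Dosing: eight twofold dilutions, 50 to 0.39 µM final, 0.5% DMSO; assay system: HEp-2 cells; benchmarks: median of cell control wells as viability reference; evaluation: CC50 from 0–100-bounded four-parameter fit; repeats: triplicate wells per compound concentration; buffer or medium: complete DMEM/F12, pH 7.5; technique: CellTiter-Glo luminescence; incubation: 6 d compound exposure, 37 °C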

Compound | CC50 [µM]
Cc1ccc(NC(=O)[C@@H]2CCCN2S(=O)(=O)c2cccc3cccnc23)cc1 | 27.1
Cc1ccccc1NC(=O)[C@@H]1CCCN1S(=O)(=O)c1cccc2cccnc12 | 45
Cc1cc(C)cc(NC(=O)[C@@H]2CCCN2S(=O)(=O)c2cccc3cccnc23)c1 | 31.6
